Data set [1] has as its system WI-38. The data set can be described thus: Antiproliferative activity against human WI38 cells after 72 hrs by MTT assay. As to conditions: WI-38, 72 h. In kind it is functional, cell-based. The essentials:
(§1)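 Monolayers grown in DMEM with 10% FBS, 2 mM L-glutamine and penicillin/streptomycin at 37 °C, 5% CO2. Seeded at 1 × 10⁴–3 × 10⁴ cells/mL on day 0. Compounds from 0.04 M DMSO stocks added at five 10-fold dilutions (10⁻⁸–10⁻⁴ M final), with matched DMSO controls, for 72 h. MTT added for 4 h, formazan dissolved in DMSO, absorbance read at 570 nm. Percentage growth calculated against time-zero and untreated OD. IC50 is 50% inhibition of proliferation.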

For data set [2], the system named is Human alphaherpesvirus 2. As to the kind of experiment: Antiviral activity against HSV2 G-induced cytopathogenicity in HEL cells. As to conditions: Human alphaherpesvirus 2, G. Type of data set: functional.
Data set [3] concerns HEp-2. The data set can be described thus: Antiproliferative activity against human Hep2 cells after 72 hrs by MTT assay. As to conditions: HEp-2, 72 h. In kind it is functional, cell-based. The essentials: as §1
The subject of data set [4] is Human alphaherpesvirus 1. The data set can be described thus: Antiviral activity against HSV1 TK- KOS ACV -induced cytopathogenicity in HEL cells. In kind it is functional. Particulars: Human alphaherpesvirus 1, KOS.
The test system of data set [5] is Human alphaherpesvirus 1. The data set can be described thus: Antiviral activity against HSV1 KOS-induced cytopathogenicity in HEL cells. Type of data set: functional. As to conditions: Human alphaherpesvirus 1, KOS.
In data set [6] the test system is Vesicular stomatitis virus. The data set can be described thus: Antiviral activity against in Vesicular stomatitis virus- induced cytopathogenicity in HeLa cells. In kind it is functional.
For data set [7], the system named is Punta Toro virus. As to the kind of experiment: Antiviral activity against Punta Toro virus-induced cytopathogenicity in Vero cells. Type of data set: functional.
In data set [8] the test system is SW-620. The data set can be described thus: Antiproliferative activity against human SW620 cells after 72 hrs by MTT assay. In kind it is functional, cell-based. As to conditions: SW-620, 72 h. The essentials:
as §1

Data set [9] deals with Vesicular stomatitis virus. As to the kind of experiment: Antiviral activity against in Vesicular stomatitis virus-induced cytopathogenicity in HEL cells. In kind it is functional.
Data set [10] deals with Sindbis virus. The data set can be described thus: Antiviral activity against Sindbis virus-induced cytopathogenicity in Vero cells. Type of data set: functional.
For data set [11], the system named is MCF7. The data set can be described thus: Antiproliferative activity against human MCF7 cells after 72 hrs by MTT assay. Type of data set: functional, cell-based. Particulars: MCF7, 72 h. The essentials:
as §1

In data set [12] the test system is Coxsackievirus B4. As to the kind of experiment: Antiviral activity against Coxsackie virus B4-induced cytopathogenicity in Vero cells. Type of data set: functional. Particulars: Enterovirus B.
Data set [13] in a line: Cytotoxicity against HEL cells. Type of data set: cell-based. As to conditions: human. The essentials: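 Cells seeded at 5 × 10³ cells/well and exposed to medium containing a range of test compound concentrations. After 3 days at 37 °C, cell morphology examined microscopically. Reported as minimum cytotoxic concentration (MCC), the concentration causing a microscopically detectable alteration of normal cell morphology.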

Data set [14] concerns HeLa. As to the kind of experiment: Antiproliferative activity against human HeLa cells after 72 hrs by MTT assay. In kind it is functional, cell-based. The essentials: as §1
In data set [15] the test system is CCRF-CEM. The data set can be described thus: Antiproliferative activity against human CEM cells. Type of data set: functional, cell-based. The essentials:
(§2)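 Suspension cells seeded at 50 × 10³ cells/well with a range of test compound concentrations. Cell number counted with a Coulter counter after 2 days (L1210) or 3 days (Molt4/C8, CEM). IC50 is the concentration that cuts cell growth by 50% versus untreated controls, read from plots of cell number (% of control) against concentration.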

A short description of data set [16]: Antiproliferative activity against human Molt4/C8 cells. Particulars: MOLT-4. In kind it is functional, cell-based. The essentials: as §2
The subject of data set [17] is L1210. As to the kind of experiment: Antiproliferative activity against mouse L1210 cells. In kind it is functional, cell-based. The essentials:
as §2

For data set [18], the system named is MIA PaCa-2. The data set can be described thus: Antiproliferative activity against human MiaPaCa2 cells after 72 hrs by MTT assay. In kind it is functional, cell-based. As to conditions: Homo sapiens, MIA PaCa-2, 72 h; read-out: IC50. The essentials:
as §1

Each structure is given as a SMILES string. Values after ≈ are worked out from the molar mass of the structure shown.

For `C=Cc1cn(C/C=C2\OC(=O)C(OCc3ccccc3)=C2OCc2ccccc2)c(=O)[nH]c1=O`, the IC50 in data set [1] was determined as 14.3 µM; in data set [3] it was 14.2 µM; in data set [8], 15.6 µM; in data set [11] it was 3.8 µM; in data set [14] it was 14.5 µM; in [15], 7.2 µM. Moreover, the IC50 in data set [16] came to 7.6 µM; in data set [17], 7.2 µM; in [18] it was 22 µM. Also, the MIC in [2], in data set [4], in data set [5], in data set [6], in data set [7] and in [9] was over 18 µM each time. The MIC in data set [10] and in [12] was over 18 µM in each case. The MCC in [13] is 87 µM.
`O=C1O/C(=C\Cn2cc(-c3ccco3)c(=O)[nH]c2=O)C(O)=C1O`: the IC50 was over 100 µM in [1]; over 100 µM in data set [3]; over 100 µM in [8]; over 100 µM in data set [11]; over 100 µM in data set [14]; 436 µM in data set [15]. The IC50 is at least 500 µM in data set [16], at least 500 µM in [17] and over 100 µM in data set [18]. Also, the MIC in data set [2], in [4], in data set [5], in data set [6], in data set [7] and in [9] was over 100 µM throughout. The MIC in data set [10] and in [12] was over 100 µM in each case. Further, the MCC in [13] was determined as 100 µM.
For `C#Cc1cn(C/C=C2\OC(=O)C(OCc3ccccc3)=C2OCc2ccccc2)c(=O)[nH]c1=O`, the IC50 in data set [1] was found to be 1.5 µM; in data set [3] it was 4.6 µM; in data set [8] it was 5 µM; in [11], 2.9 µM; in data set [14], 3.2 µM; in data set [15], 4.6 µM. Besides, the IC50 in data set [16] was 7.2 µM; in [17], 6.8 µM; in data set [18], 8.7 µM. Besides, the MIC in [2], in [4], in data set [5], in [6], in data set [7] and in data set [9] was over 18 µM in each case. Besides, the MIC in [10] and in data set [12] was over 18 µM throughout. The compound also had an MCC in [13] of at least 18 µM.
With `CC(C)=CCc1cn(C/C=C2\OC(=O)C(OCc3ccccc3)=C2OCc2ccccc2)c(=O)[nH]c1=O`, the IC50 worked out at 2 µM in data set [1]; 2.6 µM in data set [3]; 4 µM in data set [8]; 4 µM in data set [11]; 2 µM in data set [14]; 7.7 µM in data set [15]. The values for the IC50 in [16], in data set [17] and in data set [18] were 8.3 µM, 8.2 µM and 5 µM, respectively. Besides, the MIC is 4 µM (≈ 2 µg/mL) in data set [2]; over 4 µM in data set [4]; 4 µM (≈ 2 µg/mL) in data set [5]; over 4 µM in [6]; 4 µM (≈ 2 µg/mL) in [7]; over 4 µM in data set [9]. For the same compound, the MIC in [10] and in [12] was over 4 µM each time. The compound further yielded an MCC in [13] of 20 µM.
